In ChEMBL document CHEMBL4145582, “Cytotoxic and Antibacterial Eremophilane Sesquiterpenes from the Marine-Derived Fungus Cochliobolus lunatus SCSIO41401” (J Nat Prod, 2018):
In brackets after ≈: the same amount, converted by molar mass.

How the values were obtained:
[1] = system: ACHN; test: Cytotoxicity against human ACHN cells after 72 hrs by CCK8 assay; assay type: functional, cell-based
Summary of the method: (§1)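 Renal cancer lines ACHN, 786-O and OS-RC-2; cell viability read by CCK-8 assay, with sorafenib as positive control.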

[2] = system: 786-0; test: Cytotoxicity against human 786-O cells after 72 hrs by CCK8 assay; assay type: functional, cell-based; conditions: 786-0, 72 h; summary of the method: as §1
[3] = system: OS-RC-2; test: Cytotoxicity against human OS-RC2 cells after 72 hrs by CCK8 assay; assay type: functional, cell-based; conditions: OS-RC-2, 72 h; summary of the method: as §1
[4] = system: HepG2; test: Cytotoxicity against human HepG2 cells after 6 days by MTT assay; assay type: functional, cell-based; conditions: HepG2, 144 h
Summary of the method: (§2)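 HepG-2 and SGC7901 cells; growth inhibition read by MTT method, with 5-fluorouracil as positive control.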

[5] = system: SGC-7901; test: Cytotoxicity against human SGC7901 cells after 6 days by MTT assay; assay type: functional, cell-based; conditions: SGC-7901, 144 h; summary of the method: as §2
[6] = system: Escherichia coli; test: Antimicrobial activity against Escherichia coli ATCC 25922 after 24 hrs by serial dilution method; assay type: functional; conditions: ATCC 25922, 24 h
Summary of the method: (§3)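 Serial broth dilution in 96-well microtiter plates. Compounds and controls are dissolved in DMSO as stock. Bacteria are grown overnight at 37 °C, then diluted to 10^6 cfu/mL. E. coli and S. aureus are grown in Luria–Bertani broth. P. multocida and E. rhusiopathiae are grown in trypticase soy broth with 10% calf serum. Plates are incubated at 37 °C for 24 h and read at 630 nm.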

[7] = system: Staphylococcus aureus; test: Antimicrobial activity against Staphylococcus aureus subsp. aureus Rosenbach ATCC 25923 after 24 hrs by serial dilution method; assay type: functional; conditions: Rosenbach ATCC 25923, 24 h; summary of the method: as §3
[8] = system: Erysipelothrix rhusiopathiae; test: Antimicrobial activity against Erysipelothrix rhusiopathiae ATCC 19414 after 24 hrs by serial dilution method; assay type: functional; conditions: ATCC 19414, 24 h; summary of the method: as §3
[9] = system: Pasteurella multocida; test: Antimicrobial activity against Pasteurella multocida subsp. multocida ATCC 43137 after 24 hrs by serial dilution method; assay type: functional; conditions: ATCC 43137, 24 h; summary of the method: as §3

- MIC [6]: > 100 µg/mL
- MIC [7]: 1.5 µg/mL (≈ 3.64 µM)
- MIC [8]: 13 µg/mL (≈ 31.5 µM)
- MIC [9]: 13 µg/mL (≈ 31.5 µM)
SMILES: C=C(C=O)[C@]1(O)C[C@@]2(C)C(=CC1=O)C=C[C@H](OC(=O)/C=C/C(C)=C/[C@@H](C)CC)[C@@H]2C
- IC50 [1]: 4.3 µM
- IC50 [2]: 2.5 µM
- IC50 [3]: 3.7 µM
- IC50 [4]: 1.4 µM
- IC50 [5]: 1.4 µM
